Assay results as given in ChEMBL document CHEMBL1134785, “Synthesis and biological evaluation of prostaglandin-F alkylphosphinic acid derivatives as bone anabolic agents for the treatment of osteoporosis” (J Med Chem, 2001).

Tests used:
[1] = Dissociation constant was determined; format: physicochemical
[2] = biological target: T1, Prostaglandin F2-alpha receptor (Homo sapiens, UniProt P43088); test: In vitro binding at FP human prostaglandin receptor using [3H]PGF-2 alpha as radioligand
Outline: (§1)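 COS-7 cells transiently transfected with hFP plasmid and harvested 48 h later. Membranes from nitrogen cavitation and 100000g spin, taken up at 1 mg protein/mL in TME buffer pH 6.0. Each well held 100 μg membrane, 5 nM [3H]PGF2α and competitor, n=3, 1 h at 23 °C. Bound label collected by GF/B filtration, washed in TME, scintillation counted.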

[3] = biological target: Prostacyclin receptor (Homo sapiens, UniProt P43119); test: In vitro binding at prostanoid IP receptor using [3H]iloprost as radioligand
Prostacyclin receptor, sequence (P43119 whole entry): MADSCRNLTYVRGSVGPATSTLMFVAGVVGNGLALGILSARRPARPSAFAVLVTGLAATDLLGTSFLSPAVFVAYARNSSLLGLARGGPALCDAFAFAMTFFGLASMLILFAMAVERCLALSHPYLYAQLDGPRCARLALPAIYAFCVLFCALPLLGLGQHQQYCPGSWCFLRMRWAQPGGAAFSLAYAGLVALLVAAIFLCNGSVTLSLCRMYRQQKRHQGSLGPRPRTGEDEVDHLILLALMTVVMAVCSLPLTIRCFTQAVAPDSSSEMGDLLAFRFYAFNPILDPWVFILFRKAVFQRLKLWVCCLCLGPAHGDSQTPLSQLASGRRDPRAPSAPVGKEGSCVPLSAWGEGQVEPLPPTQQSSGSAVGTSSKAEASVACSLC
Outline: (§2)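 Receptors stably expressed in CHO cells, collected 4-5 days after seeding. Membranes made by lysis (Tris, EDTA, protease inhibitors) and 100000g pellet, then resuspended at 1 mg protein/mL in TME. Radioligands at 5 nM: [3H]PGE2 for EP2/EP3/EP4, [3H]Iloprost for IP, [3H]SQ-29548 for TP. Competition binding with filtration and counting.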

[4] = biological target: Prostaglandin E2 receptor EP2 subtype (Homo sapiens, UniProt P43116); test: In vitro binding at EP2 human prostaglandin receptor using [3H]PGE-2 as radioligand; outline: as §2
Prostaglandin E2 receptor EP2 subtype, sequence (P43116 whole entry): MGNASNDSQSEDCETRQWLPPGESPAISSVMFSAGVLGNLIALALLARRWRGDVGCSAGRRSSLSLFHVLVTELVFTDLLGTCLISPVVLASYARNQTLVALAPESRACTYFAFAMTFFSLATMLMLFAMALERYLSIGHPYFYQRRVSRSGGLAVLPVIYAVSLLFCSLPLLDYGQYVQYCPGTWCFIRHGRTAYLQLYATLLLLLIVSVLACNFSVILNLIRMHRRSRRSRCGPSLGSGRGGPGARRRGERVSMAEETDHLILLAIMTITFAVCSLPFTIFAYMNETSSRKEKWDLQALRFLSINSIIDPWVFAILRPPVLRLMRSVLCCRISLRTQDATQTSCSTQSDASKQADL

[5] = biological target: Prostaglandin E2 receptor EP4 subtype (Homo sapiens, UniProt P35408); test: In vitro binding at EP4 human prostaglandin receptor using [3H]PGE-2 as radioligand; outline: as §2
Prostaglandin E2 receptor EP4 subtype, sequence (P35408 whole entry): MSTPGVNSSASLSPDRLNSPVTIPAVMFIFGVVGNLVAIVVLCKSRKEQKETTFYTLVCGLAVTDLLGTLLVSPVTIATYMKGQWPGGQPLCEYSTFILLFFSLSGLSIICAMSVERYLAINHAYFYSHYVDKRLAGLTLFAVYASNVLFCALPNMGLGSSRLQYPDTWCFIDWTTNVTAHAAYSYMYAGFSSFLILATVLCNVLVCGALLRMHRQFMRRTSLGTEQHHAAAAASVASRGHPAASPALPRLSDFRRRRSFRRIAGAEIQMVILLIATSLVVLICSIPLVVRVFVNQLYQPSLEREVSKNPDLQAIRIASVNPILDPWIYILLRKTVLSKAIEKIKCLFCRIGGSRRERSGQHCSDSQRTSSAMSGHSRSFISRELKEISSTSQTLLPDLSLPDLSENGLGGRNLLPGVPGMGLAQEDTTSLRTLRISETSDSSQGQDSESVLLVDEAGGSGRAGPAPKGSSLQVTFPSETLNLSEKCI

[6] = biological target: T2, Prostaglandin E2 receptor EP1 subtype (Homo sapiens, UniProt P34995); test: In vitro binding at EP1 human prostaglandin receptor using [3H]PGE-2 as radioligand
T2 sequence (P34995 whole entry): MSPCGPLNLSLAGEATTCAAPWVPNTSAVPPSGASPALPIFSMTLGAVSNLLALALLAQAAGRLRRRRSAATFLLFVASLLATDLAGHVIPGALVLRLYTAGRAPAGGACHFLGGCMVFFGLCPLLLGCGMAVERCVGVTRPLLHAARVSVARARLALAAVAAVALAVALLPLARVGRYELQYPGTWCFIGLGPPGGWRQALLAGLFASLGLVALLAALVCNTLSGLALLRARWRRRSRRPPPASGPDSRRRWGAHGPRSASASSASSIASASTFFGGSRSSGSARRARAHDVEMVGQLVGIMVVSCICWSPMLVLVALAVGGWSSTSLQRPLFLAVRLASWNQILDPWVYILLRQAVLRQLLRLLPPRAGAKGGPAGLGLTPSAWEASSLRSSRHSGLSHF
Outline: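 hEP1 transiently expressed in COS-7 cells by the hFP transfection and membrane protocol, with membranes in TME buffer pH 6.0. Competition binding used 5 nM [3H]PGE2, 1 h at 23 °C, filtration and scintillation counting.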

[7] = biological target: T3, Thromboxane A2 receptor (Homo sapiens, UniProt P21731); test: In vitro binding at TP human prostaglandin receptor using [3H]SQ-29,548 as radioligand; outline: as §2
T3 sequence (P21731 whole entry): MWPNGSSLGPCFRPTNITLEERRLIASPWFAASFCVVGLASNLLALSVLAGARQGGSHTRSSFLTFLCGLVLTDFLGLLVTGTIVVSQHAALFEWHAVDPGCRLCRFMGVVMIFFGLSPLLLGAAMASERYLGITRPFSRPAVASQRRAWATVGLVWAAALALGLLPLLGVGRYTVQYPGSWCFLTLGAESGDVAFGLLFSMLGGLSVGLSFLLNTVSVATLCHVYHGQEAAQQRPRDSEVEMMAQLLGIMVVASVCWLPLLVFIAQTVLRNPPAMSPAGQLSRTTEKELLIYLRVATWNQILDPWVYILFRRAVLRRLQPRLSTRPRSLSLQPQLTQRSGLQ

[8] = biological target: T4, Prostaglandin E2 receptor EP3 subtype (Homo sapiens, UniProt P43115); test: In vitro binding at EP3 human prostaglandin receptor using [3H]PGE-2 as radioligand; outline: as §2
T4 sequence (P43115 whole entry): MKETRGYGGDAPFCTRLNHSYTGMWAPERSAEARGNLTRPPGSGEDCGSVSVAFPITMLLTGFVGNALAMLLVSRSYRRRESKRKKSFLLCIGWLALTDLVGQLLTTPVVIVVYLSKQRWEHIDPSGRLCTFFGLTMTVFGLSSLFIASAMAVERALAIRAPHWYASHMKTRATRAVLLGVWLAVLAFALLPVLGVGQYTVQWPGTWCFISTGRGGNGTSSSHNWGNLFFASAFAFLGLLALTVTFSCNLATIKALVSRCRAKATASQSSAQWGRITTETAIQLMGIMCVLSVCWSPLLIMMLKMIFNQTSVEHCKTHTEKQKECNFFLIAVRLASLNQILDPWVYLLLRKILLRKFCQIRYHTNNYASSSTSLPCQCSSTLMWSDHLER

[9] = biological target: T5, Prostaglandin D2 receptor (Homo sapiens, UniProt Q13258); test: In vitro binding at DP human prostaglandin receptor using [3H]- PGD-2 as radioligand
T5 sequence (Q13258 whole entry): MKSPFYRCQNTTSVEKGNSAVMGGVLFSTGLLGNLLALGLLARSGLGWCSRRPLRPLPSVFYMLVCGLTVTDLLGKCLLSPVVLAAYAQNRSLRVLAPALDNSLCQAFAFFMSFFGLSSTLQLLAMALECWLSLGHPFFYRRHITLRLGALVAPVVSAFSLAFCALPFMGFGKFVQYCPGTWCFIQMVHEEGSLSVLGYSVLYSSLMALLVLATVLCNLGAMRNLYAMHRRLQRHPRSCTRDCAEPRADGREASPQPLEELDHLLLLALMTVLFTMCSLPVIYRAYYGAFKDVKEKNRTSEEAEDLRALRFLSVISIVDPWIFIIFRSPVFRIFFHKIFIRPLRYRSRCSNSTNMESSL
Outline: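 hDP stably expressed in HEK-293 cells, collected 4-5 days after seeding. Membranes made by lysis and 100000g spin, then taken up at 1 mg protein/mL in TME buffer at pH 7.4. Competition binding used 5 nM [3H]PGD2, read by filtration and scintillation counting.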

[10] = biological target: T3, Thromboxane A2 receptor; test: Functional activity in RAT-1 cells, transiently transfected with human prostaglandin TP receptor; format: cell-based
Outline: (§3)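 RAT-1 cells transiently transfected with the human receptor, carrying a stably transfected, constitutively expressed β-galactosidase reporter gene. EC50 read after timed hydrolysis of a galactosidase pseudosubstrate.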

[11] = biological target: T2, Prostaglandin E2 receptor EP1 subtype; test: Functional activity in RAT-1 cells, transiently transfected with human prostaglandin EP1 receptor; format: cell-based; outline: as §3
[12] = biological target: T4, Prostaglandin E2 receptor EP3 subtype; test: Functional activity in RAT-1 cells, transiently transfected with human prostaglandin EP3 receptor; format: cell-based; outline: as §3
[13] = biological target: T1, Prostaglandin F2-alpha receptor; test: In vitro binding at FP human prostaglandin receptor using [3H]- PGF-2 alpha as radioligand; outline: as §1
[14] = test system: Rattus norvegicus; test: Mineral apposition measured Histomorphometrically after a dose of 3 ug/kg in proximal tibial metaphysis
[15] = test system: Rattus norvegicus; test: Connectivity density measured using micro Computed Tomography(CT) after a dose of 250 ug/kg in Vertebral Bone; format: functional
[16] = test system: Rattus norvegicus; test: Marrow area measured Histomorphometrically after a dose of 250 ug/kg in Tibial Diaphysis; format: functional
[17] = test system: Rattus norvegicus; test: Trabecular thickness measured Histomorphometrically after a dose of 250 ug/kg in proximal tibial metaphysis; format: functional, Trabecula
[18] = test system: Rattus norvegicus; test: Derived trabecular thickness measured using micro Computed Tomography(CT) after a dose of 250 ug/kg in Vertebral Bone; format: functional, Trabecula
[19] = test system: Rattus norvegicus; test: Mineral surface/bone surface measured Histomorphometrically after a dose of 250 ug/kg in proximal tibial metaphysis; format: functional
[20] = test system: Rattus norvegicus; test: Directly measured thickness measured using micro Computed Tomography(CT) after a dose of 250 ug/kg in Vertebral Bone; format: functional
[21] = test system: Rattus norvegicus; test: Bone Volume /Tissue Volume (%)measured Histomorphometrically after a dose of 250 ug/kg in proximal tibial metaphysis; format: functional
[22] = test system: Rattus norvegicus; test: Endosteal eroded surface measured Histomorphometrically after a dose of 250 ug/kg in Tibial Diaphysis; format: functional
[23] = test system: Rattus norvegicus; test: Periosteal mineralizing surface measured Histomorphometrically after a does of 250 ug/kg in Tibial Diaphysis; format: functional
[24] = test system: Rattus norvegicus; test: Mineralizing apposition measured Histomorphometrically after a dose of 250 ug/kg in Tibial Diaphysis; format: functional
[25] = test system: Rattus norvegicus; test: Bone Formation rate/tissue vol measured Histomorphometrically after a does of 250 ug/kg in proximal tibial metaphysis; format: functional
[26] = test system: Rattus norvegicus; test: Derived trabecular no measured using micro Computed Tomography(CT) after a dose of 6000 ug/kg in Vertebral Bone; format: functional, Trabecula
Outline: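 Micro-CT of the fifth lumbar vertebra, measuring cancellous bone volume and architecture. Rats were 6 months old, OVX 60 days before treatment, then dosed daily for 60 days. Test-agent doses were 10–3000 µg/kg, given as a once-daily subcutaneous injection; 6 mg/kg/day was given to the positive-control group. Groups were compared with vehicle by ANOVA plus LSD test.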

[27] = test system: Rattus norvegicus; test: Endosteal mineralizing surface measured Histomorphometrically after a does of 250 ug/kg in Tibial Diaphysis; format: functional
[28] = test system: Rattus norvegicus; test: Bone Formation rate/bone measured Histomorphometrically after a dose of 250 ug/kg in proximal tibial metaphysis; format: functional
[29] = test system: Rattus norvegicus; test: Mineral apposition measured Histomorphometrically after a dose of 250 ug/kg in proximal tibial metaphysis; format: functional
[30] = test system: Rattus norvegicus; test: Bone Volume /Tissue Volume (%)measured using micro Computed Tomography(CT) after a dose of 250 ug/kg in Vertebral Bone; format: functional
[31] = test system: Rattus norvegicus; test: Tissue area measured Histomorphometrically after a dose of 250 ug/kg in Tibial Diaphysis; format: functional
[32] = test system: Rattus norvegicus; test: Trabecular no measured Histomorphometrically after a dose of 250 ug/kg in proximal tibial metaphysis; format: functional, Trabecula

T1 sequence (P43088 whole entry): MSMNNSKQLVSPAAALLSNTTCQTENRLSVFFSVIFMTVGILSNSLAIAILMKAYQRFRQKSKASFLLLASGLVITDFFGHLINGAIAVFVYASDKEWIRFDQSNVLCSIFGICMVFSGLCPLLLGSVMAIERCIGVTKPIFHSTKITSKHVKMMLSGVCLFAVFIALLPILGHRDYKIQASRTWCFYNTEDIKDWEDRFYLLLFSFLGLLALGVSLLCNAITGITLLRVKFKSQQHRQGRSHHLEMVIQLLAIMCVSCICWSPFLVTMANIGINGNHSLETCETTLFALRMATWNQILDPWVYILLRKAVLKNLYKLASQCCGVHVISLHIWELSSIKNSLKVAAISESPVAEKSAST

## CCCCC[C@H](O)/C=C/[C@@H]1[C@@H](C/C=C\CCCP(=O)(O)CCCC)[C@@H](O)C[C@H]1O
[1]
  pKa: 3.36
[2]
  IC50: 6700 nM

## CCCCC[C@H](O)/C=C/[C@@H]1[C@@H](C/C=C\CCCP(=O)(O)CC)[C@@H](O)C[C@H]1O
[1]
  pKa: 3.24
[2]
  IC50: 4100 nM

## CCCCC[C@H](O)/C=C/[C@@H]1[C@@H](C/C=C\CCC[PH](=O)O)[C@@H](O)C[C@H]1O
[3]
  IC50: > 10 µM
[4]
  IC50: > 10 µM
[1]
  pKa: 3.39
[5]
  IC50: > 10 µM
[2]
  IC50: 114 nM
[6]
  IC50: > 10000 nM
[7]
  IC50: > 10 µM
[8]
  IC50: > 10000 nM
[9]
  IC50: > 10 µM

## O=C(O)CCC/C=C\C[C@@H]1[C@@H](/C=C/[C@@H](O)COc2ccccc2)[C@H](O)C[C@@H]1O
[10]
  EC50: 510 nM
[11]
  EC50: 38 nM
[1]
  pKa: 4.77
[12]
  EC50: 186 nM
[2]
  IC50: 2 nM

## CCCCC[C@H](O)/C=C/[C@@H]1[C@@H](C/C=C\CCCP(=O)(O)OCC)[C@@H](O)C[C@H]1O
[13]
  IC50: > 10000 nM
[1]
  pKa: 2.36

## CCCCC[C@H](O)/C=C/[C@@H]1[C@@H](C/C=C\CCCP(=O)(O)O)[C@@H](O)C[C@H]1O
[13]
  IC50: 1000 nM
[1]
  pKa: 2.38

## CCCCC[C@H](O)/C=C/[C@@H]1[C@@H](C/C=C\CCCP(C)(=O)O)[C@@H](O)C[C@H]1O
[1]
  pKa: 3.1
[2]
  IC50: 311 nM

## NCCCC(O)(P(=O)(O)O)P(=O)(O)O [ALENDRONIC ACID]
[14]
  Mineral apposition rate: 0.63 µm/day

## O=C(O)CCC/C=C\CC1C(O)CC(O)C1/C=C/C(O)COc1cccc(Cl)c1 (centres undefined) [CLOPROSTENOL]
[15]
  Connectivity density: 61.13 mm**-3
[16]
  Marrow area: 0.7 mm
[17]
  Trabecular thickness: 53.9
[18]
  Derived trabecular thickness: 85.8 µm
[19]
  Activity: 22.99%
[20]
  Directly measured thickness: 138 µm
[21]
  Activity: 9.5%
[22]
  Endosteal eroded surface: 2.22%
[23]
  Periosteal mineralizing surface: 9.91%
[24]
  Mineralizing apposition rate: 1.6 µm/day
[25]
  Activity: 26.44%
[26]
  Derived trabecular number: 4.6 mM⁻¹
[27]
  Endosteal mineralizing surface: 55.18%
[28]
  Activity: 286.86%
[29]
  Mineral apposition rate: 1.09 µm/day
[30]
  Activity: 42.04%
[31]
  Tissue area: 4.78 mm
[32]
  Trabecular no.: 1.77

## CCCCC[C@H](O)/C=C/[C@@H]1[C@@H](C/C=C\CCCC(=O)O)[C@@H](O)C[C@H]1O [DINOPROST]
[3]
  IC50: > 10 µM
[4]
  IC50: > 10 µM
[1]
  pKa: 4.77
[6]
  IC50: 220 nM
[7]
  IC50: > 10 µM
[8]
  IC50: 110 nM
